# Results: ChEMBL document CHEMBL1154263, “Gamma-lactones and ent-eudesmane sesquiterpenes from the endophytic fungus Eutypella sp. BCC 13199” (J Nat Prod, 2009)
# Active and inactive are the calls of the source. No cut-off for these calls is given here.
# What was measured:
# [1] = tested on: Plasmodium falciparum; test: Antimalarial activity against Plasmodium falciparum K1; assay type: functional, organism-based
# [2] = tested on: Mycobacterium tuberculosis; test: Antituberculosis activity against Mycobacterium tuberculosis H37Ra; assay type: functional, organism-based
# [3] = tested on: Vero; test: Cytotoxicity against african green monkey Vero cells after 8 days by green fluorescent protein microplate assay; assay type: cell-based; settings: Chlorocebus sabaeus, 192 h
# Method in brief: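 Vero cells (African green monkey kidney fibroblasts); cytotoxicity read by green fluorescent protein microplate assay (GFPMA).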
# [4] = tested on: MCF7; test: Cytotoxicity against human MCF7 cells by resazurin microplate assay; assay type: functional, cell-based
# Method in brief: (§1)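 Resazurin microplate assay on human tumour cell lines: KB (oral epidermoid carcinoma), MCF-7 (breast cancer) and NCI-H187 (small-cell lung cancer).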
# [5] = tested on: NCI-H187; test: Cytotoxicity against human NCI-H187 cells by resazurin microplate assay; assay type: functional, cell-based; method in brief: as §1
# [6] = tested on: KB; test: Cytotoxicity against human KB cells by resazurin microplate assay; assay type: functional, cell-based; method in brief: as §1
# [7] = tested on: Candida albicans; test: Antifungal activity against Candida albicans; assay type: functional, organism-based
# [8] = tested on: Pyricularia grisea; test: Antifungal activity against Magnaporthe grisea; assay type: functional, organism-based
Compound,Activity [1],Activity [2],IC50 [3],IC50 [4],IC50 [5],IC50 [6],Activity [7],Activity [8]
C=C1CCC(=O)[C@@]2(C)CC[C@H](C(C)(C)O)C[C@H]12,inactive,inactive,32 µM,20 µM,11 µM,32 µM,inactive,inactive
C=C1CC[C@H](O)[C@@]2(C)CC[C@H](C(C)(C)O)C[C@H]12,inactive,inactive,> 210 µM,> 210 µM,> 210 µM,> 210 µM,inactive,inactive
COc1cccc2c1C(=O)c1c(O)c3c(c(O)c1C2=O)C[C@@](O)(C(=O)CO)C[C@@H]3O[C@H]1C[C@H](N)[C@H](O)[C@H](C)O1 [DOXORUBICIN],–,–,–,–,0.25 µM,0.28 µM,–,–
Cc1c2ccncc2c(C)c2c1[nH]c1ccccc12 [ELLIPTECINE],–,–,5.5 µM,–,3.6 µM,2.5 µM,–,–
O=C/C=C/C=C1/C(=O)O[C@H](/C=C/CO)[C@H]1O [EUTYPELLIN A],inactive,inactive,88 µM,84 µM,12 µM,38 µM,inactive,inactive
O=C1O[C@H](/C=C/CO)[C@@H](O)/C1=C\C=C\CO [EUTYPELLIN B],inactive,inactive,> 221 µM,> 221 µM,206 µM,144 µM,inactive,inactive
